What was measured:
Cholinesterase [1] = target: Cholinesterase (Equus caballus, UniProt P81908); test: Irreversible inhibition of equine serum BuChE assessed as second order carbamylation rate constant using S-butyrylthiocholine iodide as substrate preincubated up to 45 mins followed by substrate addition measured after 5 mins; settings: read-out: kon (M-1-s-1)
Outline: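 Equine BChE, pH 8, 37°C, was preincubated for 1, 2, 4, 8, 15, 30 and 45 min with inhibitor at 1×10^-7 to 5×10^-6 M (seven levels). Residual activity was read by Ellman with BTCh and normalised to a water control at each time. kobs came from a one-phase exponential decay fit; k_I1 came from the linear kobs versus concentration relation.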

Cholinesterase [2] = target: Cholinesterase (Homo sapiens, UniProt P06276); test: Irreversible inhibition of human plasma BuChE assessed as second order carbamylation rate constant using S-butyrylthiocholine iodide as substrate preincubated up to 45 mins followed by substrate addition measured after 5 mins; settings: read-out: kon (M-1-s-1)
Chain of Cholinesterase (Homo sapiens, UniProt P06276) (P06276 whole entry): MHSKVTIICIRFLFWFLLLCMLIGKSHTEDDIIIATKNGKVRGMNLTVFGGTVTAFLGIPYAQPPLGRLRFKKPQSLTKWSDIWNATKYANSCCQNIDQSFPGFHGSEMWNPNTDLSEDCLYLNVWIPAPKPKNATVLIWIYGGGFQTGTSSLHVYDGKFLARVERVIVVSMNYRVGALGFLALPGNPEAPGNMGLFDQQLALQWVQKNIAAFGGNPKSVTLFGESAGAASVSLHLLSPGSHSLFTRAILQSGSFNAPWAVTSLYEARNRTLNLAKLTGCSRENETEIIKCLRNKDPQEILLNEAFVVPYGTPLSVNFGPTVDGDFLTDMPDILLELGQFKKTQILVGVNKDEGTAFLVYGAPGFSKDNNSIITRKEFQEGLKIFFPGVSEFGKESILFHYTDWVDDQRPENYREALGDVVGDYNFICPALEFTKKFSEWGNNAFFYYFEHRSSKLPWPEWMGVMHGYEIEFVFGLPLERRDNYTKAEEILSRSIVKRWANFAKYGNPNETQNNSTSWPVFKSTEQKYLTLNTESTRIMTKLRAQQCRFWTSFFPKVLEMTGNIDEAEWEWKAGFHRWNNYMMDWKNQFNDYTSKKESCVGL
Outline: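 Diluted human plasma BChE was preincubated for 1–45 min with inhibitor at 5×10^-9, 1×10^-8, 2.5×10^-8 and 5×10^-8 M. Residual Ellman activity with BTCh at pH 8 was normalised to a water control. kobs came from a one-phase exponential fit; k_I1 came from the slope of kobs versus concentration.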

Chain of Cholinesterase (Equus caballus, UniProt P81908) (P81908 whole entry): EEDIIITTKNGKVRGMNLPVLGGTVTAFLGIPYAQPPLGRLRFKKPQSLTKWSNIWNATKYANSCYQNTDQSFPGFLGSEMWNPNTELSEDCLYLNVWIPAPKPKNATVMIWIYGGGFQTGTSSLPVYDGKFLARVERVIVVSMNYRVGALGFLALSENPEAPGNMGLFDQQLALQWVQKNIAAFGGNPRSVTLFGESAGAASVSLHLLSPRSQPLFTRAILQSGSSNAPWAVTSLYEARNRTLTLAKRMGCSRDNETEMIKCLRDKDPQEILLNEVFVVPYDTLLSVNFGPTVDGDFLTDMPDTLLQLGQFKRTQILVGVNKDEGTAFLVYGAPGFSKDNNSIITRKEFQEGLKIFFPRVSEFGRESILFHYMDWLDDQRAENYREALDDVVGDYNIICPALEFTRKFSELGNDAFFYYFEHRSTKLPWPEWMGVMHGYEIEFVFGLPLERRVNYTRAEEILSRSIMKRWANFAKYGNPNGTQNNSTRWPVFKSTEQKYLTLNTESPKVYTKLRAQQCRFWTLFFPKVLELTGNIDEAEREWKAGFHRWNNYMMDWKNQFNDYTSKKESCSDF

Row | SMILES | kon (Cholinesterase [1]) | kon (Cholinesterase [2])
1 | CCC(C)(C)NCC(O)c1cc(OC(=O)N(C)C)cc(OC(=O)N(C)C)c1 (centres undefined) | 2370 M⁻¹ s⁻¹ | 100000 M⁻¹ s⁻¹
2 | CCN(C)C(=O)Oc1cc(OC(=O)N(C)CC)cc(C(O)CNC(C)(C)CC)c1 (centres undefined) | 2480 M⁻¹ s⁻¹ | 122000 M⁻¹ s⁻¹

Reference: BindingDB's records for doi:10.1016/j.ejmech.2016.08.061 (South China University of Technology, 2017)
